“And” between values parts separate entries of the source, which are not always exact repeats. Equal values may be shown once. *1 amine or outer side, *2 acyl side, *3 side chain or, on linkers, in order; H or OH if unused. Where a SMILES comes first, the peptide text is derived from it. Bridges are numbered along the chain shown (N, C = ends). [ ]: non-standard residue; d: D form. The star is where a group is joined. X1 = O=C(CC1(S[*:2])CCCCC1)[*:1]; Propyl = CCC*; iPr = CC(C)*
What was measured:
Rattus norvegicus [1] = assay: Antivasopressor effective dose is defined as the dose that reduces the response seen with 2 units of agonist to equal the response seen with 1 unit of agonist administered before antagonist.; assay type: functional
Outline: (§1)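 Intravenous vasopressor assay in phenoxybenzamine-treated rats under urethane anesthesia, agonist USP posterior pituitary reference standard. Effective dose (nmol/kg) cuts the response to 2x units of agonist to that of 1x units given before the antagonist. pA2 = −log(effective dose / 67 mL/kg).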

Rattus norvegicus [2] = assay: Effective dose is defined as the dose that reduces the response seen with 2 units of agonist to equal the response seen with 1 unit of agonist administered before antagonist.; assay type: functional
Rattus norvegicus [3] = assay: In vivo pA2 value represent the negative logarithm of the effective dose divided by the estimated volume of distribution (67 mL/kg).; assay type: functional, organism-based
Rattus norvegicus [4] = assay: Antidiuretic effective dose is expressed as the dose that reduces the response seen with 2 units of agonist to equal the response seen with 1 unit of agonist administered before antagonist.; assay type: functional, Urine
Outline: (§2)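 Rats under ethanol anesthesia, agonist USP posterior pituitary reference standard. Agonist injected 20 and 50 min after the antagonist. Responses at 20 min were used, or at 50 min for analogues that inhibited more then. Each antagonist was given at two doses, one above and one below the effective dose (nmol/kg). pA2 = −log(effective dose / 67 mL/kg).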

Rattus norvegicus [5] = assay: Antivasopressor effective dose is expressed as the dose that reduces the response seen with 2 units of agonist to equal the response seen with 1 unit of agonist administered before antagonist.; assay type: functional; outline: as §1
Rattus norvegicus [6] = assay: In vivo pA2 value represent the negative logarithm of the antidiuretic effective dose divided by the estimated volume of distribution (67 mL/kg).; assay type: functional, organism-based; conditions: Urine, read-out: pA2 (converted); outline: as §2
Rattus norvegicus [7] = assay: In vivo pA2 value represent the negative logarithm of the anti-vasopressor effective dose divided by the estimated volume of distribution (67 mL/kg).; assay type: functional, organism-based; conditions: read-out: pA2 (converted); outline: as §1
Rattus norvegicus [8] = assay: Effective dose is defined as the dose that reduces the response seen with 2 units of agonist to equal the response seen with 1 unit of agonist administered before antagonist; agonist; assay type: functional, organism-based; conditions: filed as agonist

In the case of `CC(C)[C@@H]1NC(=O)[C@H](Cc2ccccc2)NC(=O)[C@H](Cc2ccc(O)cc2)NC(=O)CC2(CCCCC2)SSC[C@@H](C(=O)N2CCC[C@H]2C(=O)N[C@H](CCCN=C(N)N)C(=O)NCC(N)=O)NC(=O)[C@H](CC(N)=O)NC1=O`, the Effective dose (Rattus norvegicus [1]) is reported as 1.5 nM/kg.

`CC(C)[C@@H]1NC(=O)[C@H](Cc2ccccc2)NC(=O)[C@@H](Cc2ccc(O)cc2)NC(=O)CC2(CCCCC2)SSC[C@@H](C(=O)N2CCC[C@H]2C(=O)N[C@@H](CCCN=C(N)N)C(=O)NCC(N)=O)NC(=O)[C@H](CC(N)=O)NC1=O` gave an Effective dose (Rattus norvegicus [1]) of 0.29 nM/kg and an Effective dose (Rattus norvegicus [2]) of 2.2 nM/kg.

For `CCOc1ccc(C[C@@H]2NC(=O)CC3(CCCCC3)SSC[C@@H](C(=O)N3CCC[C@H]3C(=O)N[C@@H](CCCN=C(N)N)C(=O)NCC(N)=O)NC(=O)[C@H](CC(N)=O)NC(=O)[C@H](C(C)C)NC(=O)[C@H](Cc3ccccc3)NC2=O)cc1` (Y(Et)FVNCPRG-NH2; linker N-5 via X1), the Effective dose (Rattus norvegicus [1]) was 0.45 nM/kg, the Effective dose (Rattus norvegicus [2]) was 1.1 nM/kg and the pA2 (Rattus norvegicus [3]) was 7.81 and 8.22.

`CCOc1ccc(C[C@@H]2NC(=O)CC3(CCCCC3)SSC[C@@H](C(=O)N3CCC[C@H]3C(=O)N[C@H](CCCN=C(N)N)C(=O)NCC(N)=O)NC(=O)[C@H](CC(N)=O)NC(=O)[C@H](C(C)C)NC(=O)[C@H](Cc3ccccc3)NC2=O)cc1` (Y(Et)FVNCP[dR]G-NH2; linker N-5 via X1) showed an Effective dose (Rattus norvegicus [1]) of 0.88 nM/kg and an Effective dose (Rattus norvegicus [2]) of 1.8 nM/kg.

Compound `COc1ccc(C[C@@H]2NC(=O)CC3(CCCCC3)SSC[C@@H](C(=O)N3CCC[C@H]3C(=O)N[C@@H](CCCN=C(N)N)C(=O)NCC(N)=O)NC(=O)[C@H](CC(N)=O)NC(=O)[C@H](C(C)C)NC(=O)[C@H](Cc3ccccc3)NC2=O)cc1` (Y(Me)FVNCPRG-NH2; linker N-5 via X1) has an Effective dose (Rattus norvegicus [1]) of 0.23 nM/kg and an Effective dose (Rattus norvegicus [2]) of 1.2 nM/kg.

`COc1ccc(C[C@@H]2NC(=O)CC3(CCCCC3)SSC[C@@H](C(=O)N3CCC[C@H]3C(=O)N[C@H](CCCN=C(N)N)C(=O)NCC(N)=O)NC(=O)[C@H](CC(N)=O)NC(=O)[C@H](C(C)C)NC(=O)[C@H](Cc3ccccc3)NC2=O)cc1` (Y(Me)FVNCP[dR]G-NH2; linker N-5 via X1) was tested, and the Effective dose (Rattus norvegicus [4]) was 4.9 nM/kg, the Effective dose (Rattus norvegicus [5]) was 0.54 nM/kg and the Kb (Rattus norvegicus [6]) was 64.6 nM. For the same compound, the Kb (Rattus norvegicus [7]) was 7.94 nM.

Work on `CCCOc1ccc(C[C@@H]2NC(=O)CC3(CCCCC3)SSC[C@@H](C(=O)N3CCC[C@H]3C(=O)N[C@@H](CCCN=C(N)N)C(=O)NCC(N)=O)NC(=O)[C@H](CC(N)=O)NC(=O)[C@H](C(C)C)NC(=O)[C@H](Cc3ccccc3)NC2=O)cc1` (Y(Propyl)FVNCPRG-NH2; linker N-5 via X1) yielded an Effective dose (Rattus norvegicus [1]) of 0.51 nM/kg and an Effective dose (Rattus norvegicus [2]) of 1.7 nM/kg.

With `CC(C)Oc1ccc(C[C@@H]2NC(=O)CC3(CCCCC3)SSC[C@@H](C(=O)N3CCC[C@H]3C(=O)N[C@@H](CCCN=C(N)N)C(=O)NCC(N)=O)NC(=O)[C@H](CC(N)=O)NC(=O)[C@H](C(C)C)NC(=O)[C@H](Cc3ccccc3)NC2=O)cc1` (Y(iPr)FVNCPRG-NH2; linker N-5 via X1) the Effective dose (Rattus norvegicus [1]) was 0.28 nM/kg and the Effective dose (Rattus norvegicus [2]) was 1.6 nM/kg.

For `CC(C)Oc1ccc(C[C@@H]2NC(=O)CC3(CCCCC3)SSC[C@@H](C(=O)N3CCC[C@H]3C(=O)N[C@H](CCCN=C(N)N)C(=O)NCC(N)=O)NC(=O)[C@H](CC(N)=O)NC(=O)[C@H](C(C)C)NC(=O)[C@H](Cc3ccccc3)NC2=O)cc1` (Y(iPr)FVNCP[dR]G-NH2; linker N-5 via X1), the Effective dose (Rattus norvegicus [1]) was 0.46 nM/kg and the Effective dose (Rattus norvegicus [2]) was 2.2 nM/kg.

`CC(C)[C@@H]1NC(=O)[C@H](Cc2ccccc2)NC(=O)[C@H](Cc2ccc(O)cc2)NC(=O)CC2(CCCCC2)SSC[C@@H](C(=O)N2CCC[C@H]2C(=O)N[C@@H](CCCN=C(N)N)C(=O)NCC(N)=O)NC(=O)[C@H](CC(N)=O)NC1=O` (stereo in doubt) [listing 1 of 2 here] was tested, and the Effective dose (Rattus norvegicus [1]) was 0.76 nM/kg.

With `CC(C)[C@@H]1NC(=O)[C@H](Cc2ccccc2)NC(=O)[C@H](Cc2ccc(O)cc2)NC(=O)CC2(CCCCC2)SSC[C@@H](C(=O)N2CCC[C@H]2C(=O)N[C@@H](CCCN=C(N)N)C(=O)NCC(N)=O)NC(=O)[C@H](CC(N)=O)NC1=O` (stereo in doubt) [listing 2 of 2 here] the Effective dose (Rattus norvegicus [8]) was “Agonist”.

`CC(C)[C@@H]1NC(=O)[C@H](Cc2ccccc2)NC(=O)[C@H](Cc2ccc(O)cc2)NC(=O)CC2(CCCCC2)SSC[C@@H](C(=O)N2CCC[C@H]2C(=O)N[C@@H](CCCN=C(N)N)C(=O)NCC(N)=O)NC(=O)[C@H](CC(N)=O)NC1=O` (stereo in doubt; 9) showed an Effective dose (Rattus norvegicus [1]) of 0.6 nM/kg and an Effective dose (Rattus norvegicus [2]) of 6.3 nM/kg.

Reference: ChEMBL document CHEMBL1121930, “Design of more potent antagonists of the antidiuretic responses to arginine-vasopressin” (J Med Chem, 1982)
